Most compounds without a hit are left out; they make up all but 3.3% or so of the library.
ATG4B inhibitor – blocks human ATG4B protease cleavage of LC3 substrate; ATG4B cleavage of LC3-PLA2, NBD-HPC fluorescence, 1 h; inhibition, % at 8.33 µM; 340,000 tested, 0.51% active; AID 504462; in the data active = inhibition above about 40%
CendR NRP1 mod – modulators of CendR peptide binding to human neuropilin-1. 360,000 tested, 0.85% active. FAM-RPARPAR peptide binding to NRP-1, fluorescence polarization. O14786. AID 602438. inhibition, % at 25 µM;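 active = inhibition or corrected inhibition above about 18%, plus a signal ratio from 0.5 to 1.5, limit read from the data, passing the limit was not always enough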
ABCB6 inh 2 – blocks the human ABCB6 transporter; fluorescence ratio to DMSO, % at 10 µM; Q9NP58; 360,000 tested, 0.19% active; K562-ABCB6 porphyrin accumulation, flow cytometry, 1 h; hits give low values; AID 602162;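 active = fluorescence ratio to DMSO below 75%, the collection mean minus 3 SD; inconclusive = too few cells collected in the well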;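 also: signal is porphyrin accumulated inside mitochondria; 100% equals median channel fluorescence of DMSO control wells; lower ratio means ABCB6 inhibition with less porphyrin fluorescence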
Myeloid diff 2 – promotes myeloid progenitor differentiation | AID 624256 | calls only at 10 µM | 360,000 tested, 1% active | ER-HoxA9 myeloid progenitors, lysozyme-GFP differentiation, flow cytometry;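 active = normalized GFP-positive differentiation at or above the plate's own cutoff, the solvent-only control mean plus 3 SD; inconclusive = no clear call, values can overlap the other calls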;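 also: cells exposed to compound for four days before flow analysis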
Granule exo inh – blocks lytic granule exocytosis; TALL-104 LAMP-1 surface exposure, flow cytometry; cells stimulated with thapsigargin and PMA; inhibition, % at 10 µM; 360,000 tested, 0.66% active; AID 651702;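 active = inhibition above about 55%, limit read from the data; inconclusive = no clear call, values can overlap the other calls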
Arrestin-AP2 inh – blocks beta-arrestin peptide binding to AP2 adaptin | FITC-arrestin peptide / GST-AP2 beads, flow cytometry; AP2 beta2 appendage carries R879A mutation | AID 504490 | 340,000 tested, 0.31% active | inhibition, % at 10 µM;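 active = inhibition above a set limit, near 3 SD of compounds lacking own fluorescence, cut at about 54% in these data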;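 also: plate controls were DMSO wells for no effect and 5 µM unlabelled arrestin peptide for full effect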
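system = GST-tagged AP2 beta2-adaptin appendage (R879A) on 4 µm glutathione beads | reagent = FITC-labelled arrestin peptide probe, 50 nM final | schedule = compound with beads 12 min RT, then probe 1 h RT | signal = HyperCyt-sampled flow cytometry, FL1 channel, ex 488/em 535 nm | read-out = percent response from loss of bead-bound FITC fluorescence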
Starred values were filed as active, the others as inactive; i = inactive; ? = inconclusive; . = not tested or not shown; + = active, no number.

SMILES	ATG4B inhibitor	CendR NRP1 mod	ABCB6 inh 2	Myeloid diff 2	Granule exo inh	Arrestin-AP2 inh
CCOC(=O)c1c(C)[nH]c(C(=O)/C(C#N)=C/c2ccc(OCC)cc2)c1C	-3	-12	122	+	3	-33
COc1ccc(C2CC(=O)C=C(NC3CCCC3)C2)cc1 (centres undefined)	-5	29*	103	i	-7	3
COCCn1nnnc1C(c1ccc(C)cc1)N1CCN(Cc2ccc3c(c2)OCO3)CC1 (centres undefined)	-3	-5	101	i	0	15
COc1n[nH]c2nncnc12	-6	28*	.	i	1	-2
Cc1ccc(-n2nnnc2SCC(=O)c2c(N)n(C3CC3)c(=O)[nH]c2=O)cc1	3	-4	133	+	-2	i
CC(=O)N1C(C)(C)CC(=NOS(=O)(=O)c2ccccc2)CC1(C)C	-1	7	99	i	-2	-10
CC[n+]1oc(-c2ccccc2)cc1C	-10	14	94	i	9	23
O=C(COc1ccc(S(=O)(=O)NC2CCCCC2)cc1)N1CCN(c2cccc(Cl)c2)CC1	-6	-3	93	i	6	1
Cc1ccc(C2CC(c3ccccc3)=NN2C(=S)Nc2ccccc2)o1 (centres undefined)	-3	-37	106	i	97*	5
COc1ccc(-c2sc3ccc(OC)cc3c2C#Cc2cncn2C)cc1	-1	-1	99	+	2	30
COc1ccc(CCNc2nc(-c3ccc(F)cc3)c(CC(=O)O)s2)cc1OC	-10	-64	113	+	15	-5
COc1ccc(S(=O)(=O)N2CCN(c3ccc(F)cc3)CC2)cc1C(=O)N1CCOCC1	0	7	90	.	-1	46
C#CC(=O)N(c1ccc(OC)cc1OC)C(C(=O)NC1CCCC1)c1cccs1 (centres undefined)	-1	-9	99	.	28	19
CCCNS(=O)(=O)c1ccc(CCC(=O)NCc2ccc3c(c2)OCO3)cc1	-2	-3	106	i	0	6
Cc1cccc(-n2ccc(=O)c(C(=O)Nc3ccc(S(=O)(=O)Nc4nccs4)cc3)n2)c1	-3	6	101	+	-2	38
Cc1cc(C)cc(N(CC(=O)NC(C)(C)C)C(=O)CNC(=O)c2cccs2)c1	-8	0	106	i	-2	5
COc1ccc(S(=O)(=O)N2CCC(C(=O)N[C@@H](C)C(=O)N3CCCCCC3)CC2)cc1	-2	7	96	i	-4	-1
Cc1cc2nnc(SCC(=O)Nc3cccc(S(=O)(=O)N4CCOCC4)c3)n2c2ccccc12	27	-8	97	i	2	35
Nc1ccccc1Nc1cc(-c2ccccc2)nn1-c1ccccc1	1	3	112	+	44	28
COc1ccc(OC)c(NC(=S)NC(=O)c2ccc(Br)o2)c1	6	2	104	i	-12	1
O=C(Nc1ccc2c(c1)CCCN2C(=O)c1cccs1)c1ccccc1	-1	1	94	+	2	6
COc1ccc(CNC(=O)Cn2ccc(N)nc2=O)cc1	3	32*	98	i	-8	25
O=C(CSc1nccn1Cc1ccc(F)cc1)NC1CCCCC1	.	25*	99	i	4	.
Cc1cc2cc(CNC(=O)c3ccco3)ccc2n1C	-6	31*	102	i	-7	16
CCc1ccc(C(=O)/C=C2\Sc3ccccc3NC2=O)cc1	56*	-14	96	i	2	7
SMILES	ATG4B inhibitor	CendR NRP1 mod	ABCB6 inh 2	Myeloid diff 2	Granule exo inh	Arrestin-AP2 inh
Cc1ccccc1-c1cnc(C(O)c2ccc(Cl)c(F)c2)[nH]1 (centres undefined)	.	-2	99	i	0	.
O=C(NCc1ccc(F)cc1)c1cccc2c1C(=O)c1ccc(N3CCC(Cc4ccccc4)CC3)cc1S2(=O)=O	-22	148	242	+	-7	13
CC1=C([N+](=O)[O-])C(c2ccccc2Cl)NC(=O)N1C (centres undefined)	3	1	96	i	-10	-17
CC(C)(C)c1ccc(S(=O)(=O)NC(=O)C2(C)CCN2C(=O)C2(c3ccccc3)CC2)cc1 (centres undefined)	.	-12	95	i	-5	.
CCOC(=O)c1c(-c2ccccc2)oc2ccc(O)c(CN(C)C)c12	8	6	99	i	12	3
O=C(COC(=O)C1CSC2(c3ccc(F)cc3)CCC(=O)N12)NC(=O)NC1CCCC1 (centres undefined)	-6	-1	98	i	0	4
CCOc1ccc(C(=O)Nc2nnc(SCC(=O)NCC3CCCO3)s2)cc1OCC (centres undefined)	1	21*	97	i	3	-4
CSc1nc2ccccc2c(=O)n1C1CCOC(C)(C)C1 (centres undefined)	1	28*	99	i	3	-12
S=c1[nH]nc(C2CCCCC2)n1/N=C/C(Cl)=C\c1ccccc1	16	-22	100	+	-5	2
Cc1ccc(S(=O)(=O)N2CCN(C(=O)C3CCCO3)CC2)cc1 (centres undefined)	-1	6	100	i	46	-10
COc1ccc(C2(CNC(=O)c3ccc(N)cc3)CCCC2)cc1	-11	-2	102	i	0	-16
CCOC(=O)C1CCN(S(=O)(=O)c2c(C(=O)N3CCCCC3)c(C)n(C)c2C)CC1	0	6	92	i	0	-18
CC(/C=C/c1ccc(O)cc1)=NNc1ccccc1	-5	12	99	i	59*	4
O=c1nc2s/c(=C\c3ccc(-c4ccccc4[N+](=O)[O-])o3)c(=O)n2nc1-c1ccccc1	-2	36*	104	i	-6	-2
O=C(NCCc1ccccc1)C1CCC(=O)N(CCCN2CCCC2=O)C1 (centres undefined)	1	4	87	i	-3	3
CC1=CC2C(C(O)CC3(C)C2CC(C)C32OCOC23COCO3)C2(C)C/C(=C\O)C(=O)C=C12 (centres undefined)	-1	-23	93	?	72*	21
CCN(C(=O)c1ccc(S(=O)(=O)N2CCCCC2)cc1)C1CCS(=O)(=O)C1 (centres undefined)	7	7	98	i	5	19
CC(C)(C)NC(=O)CN(C(=O)CS(=O)CC(=O)Nc1ccc(F)cc1)c1cccc(F)c1 (centres undefined)	-2	1	100	i	-1	-8
COCCNC(=O)CN1CCCCCC1	-4	26*	92	i	6	14
O=C(NCCN1CCCCC1)c1cccc2c1C(=O)c1ccc(N3CCCC3)cc1S2(=O)=O	0	-110	197	+	-2	10
Cc1nn(-c2ccccc2)nc1CNC(=O)C(C)Cc1ccccc1 (centres undefined)	-12	4	96	i	36	-9
COc1ccc(F)cc1C(=O)C1CCCN(C(=O)C2=C(C)OCCO2)C1 (centres undefined)	5	-1	158	+	0	8

Screening data deposited in PubChem by several laboratories.
